Series [1] has as its system Leishmania donovani. The series can be described thus: Antikinetoplastid activity against Leishmania donovani MHOM/ET/67/HU3 promastigotes after 3 days incubation at 27 degC under dark condition and 5% CO2 atmosphere by MTT assay. The conditions noted are these: MHOM/ET/67/HU3, 72 h. The format is functional, organism-based. For orientation: Tetrazolium assays rely on reduction of a dye to a coloured formazan, in cell work by metabolically active cells.

Series [2] concerns Trypanosoma brucei brucei. The series can be described thus: Antikinetoplastid activity against Trypanosoma brucei brucei CMP by drug incubation infectivity test. To be noted: read-out: MEC. Format: functional.
The nature of series [3]: Cytotoxicity against mouse RAW264.7 cells assessed as cell survival at 100 uM after 24 hrs incubation by trypan blue exclusion method. Format: cell-based. The conditions noted are these: read-out: Survival. In short, it runs like this: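 RAW 264.7 mouse macrophages grown in DMEM with 10% heat-inactivated FBS, seeded at 5 × 10^4 cells/well, and held 24 h at 37 °C in 5% CO2. Medium was then replaced with fresh DMEM containing compound, followed by a further 24 h incubation. Cells were scraped off, stained with trypan blue and counted live on a hemocytometer. Viability is given as % of untreated cells (100%).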

For series [4], the system named is Leishmania donovani. Put plainly: Antikinetoplastid activity against Leishmania donovani MHOM/ET/67/HU3 amastigotes after 3 days incubation at 37 degC under dark condition and 5% CO2 atmosphere by SYBR green I dye based assay. Format: functional, organism-based. To be noted: MHOM/ET/67/HU3, 72 h. The procedure, abridged: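 Axenic amastigotes were obtained by diluting log-phase LV9 promastigotes into amastigote medium (M-199 with KCl, glucose, glutamine, trypticase peptone, haemin, 20% FBS; pH 5.5) and grown at 37 °C in 5% CO2. Parasites were exposed to the compounds for 72 h, then lysed. Growth was read by SYBR Green I DNA fluorescence against a parasite-density standard range, and the IC50 was derived.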

Series [5] is described as follows: Cytotoxicity against human MCF7 cells assessed as cell survival at 100 uM after 72 hrs incubation by MTT assay. Format: cell-based. To be noted: read-out: Survival.
For the next series, the system named is MCF7. The series can be described thus: Cytotoxicity against human MCF7 cells assessed as cell viability after 72 hrs incubation by MTT assay. Format: cell-based. The conditions noted are these: MCF7, 72 h.

As to `Cn1c(=O)cc(O)c2ccccc21`, in the series with Leishmania donovani [1], the half-maximal inhibitory concentration (IC50) is above 100 µM. For the same molecule, in series [2], the minimal effective concentration is above 200 µM. Also, the viability at 24 h, 100 µM in series [3] is 70%.
In the same order, the values of `Cn1c(=O)c([N+](=O)[O-])c(O)c2ccccc21` are above 100 µM, above 200 µM and 80%.
On to `Cc1ccc(S(=O)(=O)Oc2c([N+](=O)[O-])c(=O)n(C)c3ccccc23)cc1`, for which the IC50 with Leishmania donovani [1] was found to be 3 µM; in the series on Leishmania donovani [4], 2 µM. Moreover, the minimal effective concentration in series [2] is above 200 µM. Further, in series [3], the viability at 24 h, 100 µM worked out at 100%.
With `Cc1ccc(S(=O)(=O)Oc2c(N)c(=O)n(C)c3ccccc23)cc1`, the midpoint of inhibition in the series on Leishmania donovani [1], the IC50, lay at 30 µM. In addition, the minimal effective concentration in series [2] stood at 12.5 µM. The viability at 72 h, 100 µM in series [5] was 24%.
Take `COc1ccc(C(=O)Nc2c(O)c3ccccc3n(C)c2=O)cc1`: the values for the IC50 in the series with Leishmania donovani [1] and with Leishmania donovani [4] were 11 µM and above 100 µM, respectively. Moreover, the minimal effective concentration in series [2] is above 200 µM. The viability at 72 h, 100 µM in series [5] turned out to be 81%.
Molecule `Cn1c(=O)c(NC(=O)c2ccc(F)cc2)c(O)c2ccccc21` gave an IC50 with Leishmania donovani [1] above 100 µM. For the same molecule, the minimal effective concentration in series [2] was above 200 µM. Moreover, in series [5], the viability at 72 h, 100 µM stood at 74%.
As for `COc1cc(C(=O)Nc2c(O)c3ccccc3n(C)c2=O)cc(OC)c1OC`, the half-inhibitory concentration (IC50) in the series with Leishmania donovani [1] was 3.5 µM; in the series on Leishmania donovani [4] it was above 100 µM. The minimal effective concentration in series [2] is above 200 µM. Also, the viability at 72 h, 100 µM in series [5] worked out at 100%.
As for `COc1cc(C(=O)Nc2c(O)c3ccccc3[nH]c2=O)cc(OC)c1OC`, the half-maximal inhibitory concentration (IC50) in the series with Leishmania donovani [1] was above 100 µM. In series [2], the minimal effective concentration was above 200 µM. For the same molecule, the viability at 72 h, 100 µM in series [5] was determined as 76%.
`Cn1c(=O)c(NC(=O)c2ccc3c(c2)C=CC(C)(C)O3)c(O)c2ccccc21` gave an IC50 in the series with Leishmania donovani [1] of 53 µM. Also, the minimal effective concentration in series [2] is above 200 µM. Besides, in series [5], the viability at 72 h, 100 µM is 100%.
In the series on Leishmania donovani [1], `Cn1c(=O)c(NC(=O)c2ccc3c(c2)CCC(C)(C)O3)c(O)c2ccccc21` gave an IC50 of 56 µM. Also, in series [2], the minimal effective concentration is above 200 µM. Further, the viability at 72 h, 100 µM in series [5] stood at 98%.
Regarding `CCCC(=O)Nc1c(O)c2ccccc2n(C)c1=O`, the results for the IC50 with Leishmania donovani [1] and in the series with Leishmania donovani [4] were 11 µM and 3 µM, respectively. In series [2], the minimal effective concentration is above 200 µM. Also, in series [5], the viability at 72 h, 100 µM was 97%.
Regarding `Cn1c(=O)c(NC(=O)CCCCCCCCCCOn2nnc3ccccc32)c(O)c2ccccc21`, in the series on Leishmania donovani [1], the IC50 came to 34 µM. In addition, the minimal effective concentration in series [2] was 200 µM. Also, the viability at 72 h, 100 µM in series [5] amounted to 72%.
Take `Cn1c(=O)c(NC(=O)c2cc3ccccc3[nH]2)c(O)c2ccccc21`: the IC50 with Leishmania donovani [1] was above 100 µM. Also, the minimal effective concentration in series [2] is above 200 µM. Moreover, the viability at 72 h, 100 µM in series [5] came to 107%.
For the molecule `COc1ccc(C(=O)Nc2c(OS(=O)(=O)c3ccc(C)cc3)c3ccccc3n(C)c2=O)cc1`, the IC50 in the series on Leishmania donovani [1] was found to be 25 µM. Further, in series [2], the minimal effective concentration is above 200 µM. Also, the viability at 72 h, 100 µM in series [5] came to 82%.
The like results for `Cc1ccc(S(=O)(=O)Oc2c(NC(=O)c3ccc(F)cc3)c(=O)n(C)c3ccccc23)cc1` were, in that order, 49 µM, above 200 µM and 57%.
For `COc1cc(C(=O)Nc2c(OS(=O)(=O)c3ccc(C)cc3)c3ccccc3n(C)c2=O)cc(OC)c1OC`, the IC50 in the series on Leishmania donovani [1] was 41 µM. In addition, the minimal effective concentration in series [2] was above 200 µM. Besides, the viability at 72 h, 100 µM in series [5] amounted to 84%.
In the series on Leishmania donovani [1], `COc1cc(C(=O)Nc2c(OS(=O)(=O)c3ccc(C)cc3)c3ccccc3[nH]c2=O)cc(OC)c1OC` gave an IC50 of 18 µM. Further, the minimal effective concentration in series [2] is above 200 µM. Moreover, the viability at 72 h, 100 µM in series [5] was 55%.
Molecule `Cc1ccc(S(=O)(=O)Oc2c(NC(=O)c3ccc4c(c3)C=CC(C)(C)O4)c(=O)n(C)c3ccccc23)cc1` returned a 50% inhibitory concentration (IC50) with Leishmania donovani [1] of 30 µM. For the same molecule, the minimal effective concentration in series [2] was above 200 µM. In addition, in series [5], the viability at 72 h, 100 µM was found to be 37%.
The like results for `Cc1ccc(S(=O)(=O)Oc2c(NC(=O)c3ccc4c(c3)CCC(C)(C)O4)c(=O)n(C)c3ccccc23)cc1` were, in that order, 30 µM, above 200 µM and 100%.
`CCCC(=O)Nc1c(OS(=O)(=O)c2ccc(C)cc2)c2ccccc2n(C)c1=O`: 50 µM corresponded to half-maximal inhibition in the series with Leishmania donovani [1] (IC50). Besides, the minimal effective concentration in series [2] is above 200 µM. The viability at 72 h, 100 µM in series [5] came to 55%.
The like results for `Cc1ccc(S(=O)(=O)Oc2c(NC(=O)CCCCCCCCCCOn3nnc4ccccc43)c(=O)n(C)c3ccccc23)cc1` were, in that order, 37 µM, above 200 µM and 69%.
Turning to `Cc1ccc(S(=O)(=O)Oc2c(NC(=O)c3cc4ccccc4[nH]3)c(=O)n(C)c3ccccc23)cc1`, the IC50 in the series with Leishmania donovani [1] amounted to 42 µM. The minimal effective concentration in series [2] was above 200 µM. The viability at 72 h, 100 µM in series [5] is 50%.
The like results for `COc1cc(C(=O)Nc2c(OS(=O)(=O)c3cccs3)c3ccccc3n(C)c2=O)cc(OC)c1OC` were, in that order, 14 µM, above 200 µM and 77%.
`COc1ccc(C(=O)Nc2cc3ccccc3n(C)c2=O)cc1` displayed an IC50 in the series on Leishmania donovani [1] above 100 µM. For the same molecule, the minimal effective concentration in series [2] is above 200 µM. Further, in series [5], the viability at 72 h, 100 µM was 89%.
In the same order, the values of `COc1ccc(C(=O)Nc2cc3cc(Br)ccc3n(C)c2=O)cc1` are above 100 µM, above 200 µM and 20%.
On to `COc1ccc(C(=O)Nc2cc3cc(OC)ccc3n(C)c2=O)cc1`, for which, in the series on Leishmania donovani [1], the IC50 is above 100 µM. In addition, the minimal effective concentration in series [2] was above 200 µM. Also, in series [5], the viability at 72 h, 100 µM stood at 22%.
On to `CCCCNc1cc2ccccc2n(C)c1=O`, for which the results for the half-inhibitory concentration (IC50) with Leishmania donovani [1] and in the series on MCF7 were above 100 µM and 7 µM, respectively. In series [2], the minimal effective concentration is above 200 µM. In addition, in series [5], the viability at 72 h, 100 µM is 10%.
For `O=[N+]([O-])c1c(O)nc2ccccc2c1O`, the half-inhibitory concentration (IC50) with Leishmania donovani [1] is above 100 µM. For the same molecule, the minimal effective concentration in series [2] was above 200 µM. Also, the viability at 24 h, 100 µM in series [3] was found to be 90%.
Molecule `CCCCCCCCCCCCCCCCOP(=O)([O-])OCC[N+](C)(C)C` [MILTEFOSINE] gave an IC50 in the series on Leishmania donovani [4] of 5 µM. Besides, the viability at 24 h, 100 µM in series [3] stood at 85%.
The molecule `N=C(N)c1ccc(OCCCCCOc2ccc(C(=N)N)cc2)cc1` [PENTAMIDINE] had an IC50 with Leishmania donovani [1] of 2.84 µM. For the same molecule, the minimal effective concentration in series [2] came to 5 µM. The viability at 24 h, 100 µM in series [3] came out at 75%.

As usually defined, the IC50 is the concentration at which inhibition is half-maximal.

The values above are taken from ChEMBL document CHEMBL2021923, “Synthesis and antikinetoplastid activities of 3-substituted quinolinones derivatives” (Eur J Med Chem, 2012).
